From article PMC3696402 (Neuropharmacology, 2013)

What was measured:
histamine H1 GPCRs = settings: previous studies; ref Bucholtz et al., 2009; cited from earlier work
C57Bl/6J male mice [1] = assay: Locomotor activity; type: in vivo
C57Bl/6J male mice [2] = assay: DOI-elicited head-twitch response; type: in vivo; settings: for Number of head-twitches: 10-min session; for DOI-elicited HTR (responses) after pretreatment: 30 mg/kg i.p. pretreatment before 1 mg/kg (−)-DOI; for DOI-elicited HTRs after oral administration: 30 mg/kg oral (gavage) 20 min before (−)-DOI 1.0 mg/kg; for ED50 value (±95% CL), 50% attenuation of the DOI-elicited response: i.p. pretreatment before 1 mg/kg (−)-DOI
In short: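 Male C57Bl/6J mice (Jackson, pair-housed, ~8 weeks old on arrival, ≥1 week acclimation), tested mid-light phase after 30 min room habituation. Test compound or saline (sterile saline, 0.01 ml/g) given i.p. 10 min, or orally by gavage 20 min, before (−)-DOI (0.1–1.0 mg/kg) or saline. Ten min after DOI, head twitches counted over 10 min by a blind observer. ED50 reported with 95% CL.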

[3] = molecular target: adenosine, adrenergic, benzodiazepine, cholinergic, dopamine, GABAA, histamine H2, H3, H4, NMDA/PCP, opiate, and serotonin 5-HT1A, 5-HT1B, receptors; assay: Preliminary off-target binding studies; settings: read-out: Ki (off-target receptors), comparatively low (Ki > 0.5 μM) or very low (Ki > 1 μM) affinity, initial results, PDSP 2012
5HT2A receptors [4] = molecular target: T1, 5HT2A receptors (Homo sapiens, UniProt P28223); assay: Radioreceptor competition binding, [3H]-ketanserin, HEK membranes; settings: read-out: 5HT2A Ki ± SEM; [3H]-ketanserin 2.0 nM, 1.0 h at 37°C
T1 sequence (P28223 whole entry, canonical isoform): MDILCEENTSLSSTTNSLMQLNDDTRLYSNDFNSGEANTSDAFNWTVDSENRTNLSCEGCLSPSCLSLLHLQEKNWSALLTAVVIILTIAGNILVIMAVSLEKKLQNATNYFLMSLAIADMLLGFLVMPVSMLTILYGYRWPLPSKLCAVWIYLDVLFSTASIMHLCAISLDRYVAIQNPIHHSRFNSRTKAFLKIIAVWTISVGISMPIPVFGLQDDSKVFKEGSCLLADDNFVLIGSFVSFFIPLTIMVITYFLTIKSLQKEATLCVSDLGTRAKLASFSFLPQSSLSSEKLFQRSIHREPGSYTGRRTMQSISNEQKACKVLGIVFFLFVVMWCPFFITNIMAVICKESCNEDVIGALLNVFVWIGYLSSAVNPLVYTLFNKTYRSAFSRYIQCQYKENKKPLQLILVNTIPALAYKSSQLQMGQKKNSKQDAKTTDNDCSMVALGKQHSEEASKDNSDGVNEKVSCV
In short: (§1)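 HEK-293 cells transiently transfected (Lipofectamine 2000, 24–48 h) with human receptor cDNA (5HT2C: unedited INI isoform). Membranes in 50 mM Tris, 10 mM MgCl2, 0.1 mM EDTA; 3–5 μg protein per well. Nonspecific binding defined with 10 μM mianserin. Separated by GF/B filtration with five 50 mM Tris-HCl washes, then scintillation counting. Triplicates, at least 3 experiments; IC50 converted to Ki by Cheng–Prusoff.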

5HT2C receptors [5] = molecular target: T2, 5HT2C receptors (Homo sapiens, UniProt P28335); assay: Radioreceptor competition binding, [3H]-mesulergine, HEK membranes; settings: read-out: 5HT2C Ki ± SEM; [3H]-mesulergine 1.4 nM, 1.0 h at 37°C
T2 sequence (P28335 33-458): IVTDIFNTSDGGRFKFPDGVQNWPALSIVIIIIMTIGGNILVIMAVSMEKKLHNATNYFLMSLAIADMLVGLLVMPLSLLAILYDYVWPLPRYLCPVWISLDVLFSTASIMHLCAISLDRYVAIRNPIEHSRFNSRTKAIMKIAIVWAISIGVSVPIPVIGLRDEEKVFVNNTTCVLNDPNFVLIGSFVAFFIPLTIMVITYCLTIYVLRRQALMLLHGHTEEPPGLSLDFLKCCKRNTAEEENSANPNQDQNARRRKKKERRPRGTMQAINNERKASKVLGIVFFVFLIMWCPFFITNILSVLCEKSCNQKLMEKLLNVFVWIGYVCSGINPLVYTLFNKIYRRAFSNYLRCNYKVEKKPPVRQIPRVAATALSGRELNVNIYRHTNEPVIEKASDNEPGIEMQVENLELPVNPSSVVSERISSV
In short: as §1

5HT2B receptors [6] = molecular target: T3, 5HT2B receptors (Homo sapiens, UniProt P41595); assay: Radioreceptor competition binding, [3H]-mesulergine, HEK membranes; settings: read-out: 5HT2B Ki ± SEM; [3H]-mesulergine 1.95 nM, 1.0 h at 37°C
T3 sequence (P41595 whole entry): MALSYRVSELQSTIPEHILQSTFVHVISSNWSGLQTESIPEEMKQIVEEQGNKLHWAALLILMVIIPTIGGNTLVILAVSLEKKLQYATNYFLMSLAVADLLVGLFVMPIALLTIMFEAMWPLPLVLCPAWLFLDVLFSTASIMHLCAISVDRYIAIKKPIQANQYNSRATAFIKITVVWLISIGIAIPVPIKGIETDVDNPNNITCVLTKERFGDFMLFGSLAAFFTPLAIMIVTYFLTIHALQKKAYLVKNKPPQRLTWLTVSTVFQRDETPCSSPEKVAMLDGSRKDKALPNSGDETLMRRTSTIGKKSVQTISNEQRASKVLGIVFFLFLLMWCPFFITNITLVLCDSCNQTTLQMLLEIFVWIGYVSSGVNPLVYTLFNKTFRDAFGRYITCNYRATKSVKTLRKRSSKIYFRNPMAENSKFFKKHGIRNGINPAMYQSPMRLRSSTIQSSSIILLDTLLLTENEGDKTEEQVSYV
In short: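 Membranes came from HEK-293 cells transfected with 24 μg human 5HT2B cDNA (Lipofectamine 2000, 24–48 h) and collected in 50 mM Tris, 10 mM MgCl2, 0.1 mM EDTA. […] Nonspecific binding: 10 μM mianserin. Filtered on GF/B, washed five times with Tris-HCl, scintillation counted. Triplicates, ≥3 experiments.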

5HT2A receptors [7] = molecular target: T1, 5HT2A receptors; assay: PLC activation and [3H]-IP formation in HEK cells; type: cell-based; settings: for 5HT2A Function (activation of PLC/IP formation): at 10 μM
5HT2B receptors [8] = molecular target: T3, 5HT2B receptors; assay: PLC activation and [3H]-IP formation in HEK cells; type: cell-based; settings: at 10 μM
5HT2C receptors [9] = molecular target: T2, 5HT2C receptors; assay: PLC activation and [3H]-IP formation in HEK cells; type: cell-based; settings: for EC50: read-out: 5HT2C EC50±SEM, [3H]-IP formation, 30 min incubation
C57Bl/6J male mice [10] = assay: Palatable meal eating; type: in vivo; settings: for Eating (pellets consumed) as % of baseline levels: 24 mg/kg i.p. 15 min before 30-min access to Crunchies; for ED50 value (±95% CL), 50% attenuation of consumption: i.p. 15 min before 30-min access to Crunchies
In short: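 Singly housed male C57Bl/6J mice (Harlan) with chow and water ad lib. In home cages, 10 sweet pellets (~190 mg, 3.5 kcal/g) were offered five days/week, with access tapered to 30 min/day. After ~2 weeks of stable intake, test compound was given i.p. (2 ml/kg, sterile saline) 15 min before access. Pellets eaten were counted. ED50 reported with 95% CL.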

[11] = 3 mg/kg i.p. with DOI (1 mg/kg)
[12] = 10 mg/kg i.p. with DOI (1 mg/kg)
[13] = 10 mg/kg i.p. with saline (no DOI)
[14] = 30 mg/kg i.p. with DOI (1 mg/kg)
[15] = 30 mg/kg i.p. with saline (no DOI)
[16] = 30 mg/kg oral pretreatment before 1.0 mg/kg DOI

Compound | Affinity at histamine H1 GPCRs (histamine H1 GPCRs) | Ki [3] | Ki (5HT2A receptors [4]) | Ki (5HT2C receptors [5]) | Ki (5HT2B receptors [6]) | 5HT2A Function (activation of PLC/IP formation) (5HT2A receptors [7]) | Distance travelled (mean ± s.e.m.) (C57Bl/6J male mice [1]; [11]) | Distance travelled (mean ± s.e.m.) (C57Bl/6J male mice [1]; [12]) | Distance travelled (mean ± s.e.m.) (C57Bl/6J male mice [1]; [13]) | Distance travelled (mean ± s.e.m.) (C57Bl/6J male mice [1]; [14]) | Distance travelled (mean ± s.e.m.) (C57Bl/6J male mice [1]; [15]) | Distance travelled (mean ± s.e.m.) (C57Bl/6J male mice [1]; [16]) | DOI-elicited HTR (responses) after pretreatment (C57Bl/6J male mice [2]) | DOI-elicited HTRs after oral administration (C57Bl/6J male mice [2]) | ED50 value (±95% CL), 50% attenuation of the DOI-elicited response (C57Bl/6J male mice [2]) | 5HT2B Function (activation of PLC/IP formation) (5HT2B receptors [8]) | Function at the 5HT2C receptor (efficacy compared to 5HT) (5HT2C receptors [9]) | EC50 (5HT2C receptors [9]) | Eating (pellets consumed) as % of baseline levels (C57Bl/6J male mice [10]) | ED50 value (±95% CL), 50% attenuation of consumption (C57Bl/6J male mice [10]) | other results
CN(C)[C@@H]1Cc2ccccc2[C@@H](c2ccccc2)C1 (relative stereo) [(−)-trans-PAT, (−)-(2S, 4R)-trans-4-phenyl-N,N-dimethyl-2-aminotetralin, reference compound] | high affinity |  |  |  |  |  |  |  |  |  |  |  |  |  |  |  |  |  |  |  | 
COc1cc(CC(C)N)c(OC)cc1I.Cl (single isomer, unassigned; (-)) [(−)-DOI, (−)-2,5-dimethoxy-4-iodoamphetamine hydrochloride, reference compound] |  |  |  |  |  |  |  |  |  |  |  |  |  |  |  |  |  |  |  |  | Distance travelled (mean ± s.e.m.) (C57Bl/6J male mice [1]; saline pretreatment, (−)-DOI 0.1 mg/kg): 2829 ± 481 cm; Distance travelled (mean ± s.e.m.) (C57Bl/6J male mice [1]; saline pretreatment, (−)-DOI 0.3 mg/kg): 2804 ± 353 cm; Distance travelled (mean ± s.e.m.) (C57Bl/6J male mice [1]; saline pretreatment, (−)-DOI 1.0 mg/kg): 3626 ± 392 cm; Number of head-twitches (C57Bl/6J male mice [2]; 0.1 mg/kg (−)-DOI preceded by a saline injection): 6; Number of head-twitches (C57Bl/6J male mice [2]; 0.3 mg/kg (−)-DOI preceded by a saline injection): 22; Number of head-twitches (C57Bl/6J male mice [2]; 1.0 mg/kg (−)-DOI preceded by a saline injection): 45; Number of HTRs (C57Bl/6J male mice [2]; (−)-DOI 1.0 mg/kg following oral saline administration): 37.5
CN(C)[C@H]1Cc2ccccc2[C@H](c2ccc(Cl)cc2)C1 (stereo in doubt) [(+)-p-Cl-PAT, (+)-(2R, 4S)-trans-4-(4′-chlorophenyl)-N,N-dimethyl-2-aminotetralin] |  | > 500 nM | 42 ± 6 nM | 45 ± 7 nM | 80 ± 10 nM | No Activation | 3523 ± 518 cm | 2557 ± 99 cm | 2142 ± 124 cm | 1329 ± 434 cm | 870 ± 502 cm | 1586 ± 398 cm | 3.3 | 8.5 | 8.2 (5.4–12.4) mg/kg | No Activation ^1 | partial agonists | 140 ± 20 nM | 15.9% | 14.8 (11.8–18.7) mg/kg | pA2 (competitive antagonism of 5HT activation of 5HT2A-mediated [3H]-IP formation) (5HT2A receptors [7]; Schild analysis versus 5HT): 6.21 ± 0.55; Distance travelled (mean ± s.e.m.) (C57Bl/6J male mice [1]; 3 mg/kg i.p. with saline (no DOI)): 2216 ± 98 cm; Potency at 5HT2C relative to (−)-p-Cl-PAT (5HT2C receptors [9]; ratio of EC50 values): about 12 times
CN(C)[C@H]1Cc2ccccc2[C@H](c2ccc(Cl)cc2)C1 (stereo in doubt) [(±) p-Cl-PAT, racemic trans-4-(4′-chlorophenyl)-N,N-dimethyl-2-aminotetralin] | high affinity |  |  |  |  |  |  |  |  |  |  | 1662 ± 468 cm |  | 13.25 |  |  |  |  |  |  | 
CN(C)[C@@H]1Cc2ccccc2[C@@H](c2ccc(Cl)cc2)C1 (stereo in doubt) [(−)-p-Cl-PAT, (−)-(2S, 4R)-trans-4-(4′-chlorophenyl)-N,N-dimethyl-2-aminotetralin] |  | > 500 nM | 240 ± 32 nM | 130 ± 16 nM | 300 ± 30 nM | No Activation ^1 | 3386 ± 150 cm | 3064 ± 309 cm | 3097 ± 937 cm | 1889 ± 191 cm | 1994 ± 165 cm | 1944 ± 654 cm | 13 | 18.25 | 20.1 (14.0–28.8) mg/kg | No Activation ^1 | partial agonists | 1650 ± 149 nM | 36.4% | 21.3 (18.5–24.4) mg/kg | 
